Laboratory results published in ChEMBL document CHEMBL1153905, “Functionalized 3-benzylidene-indolin-2-ones: inducers of NAD(P)H-quinone oxidoreductase 1 (NQO1) with antiproliferative activity” (Bioorg Med Chem, 2009).

How the values were obtained:
[1] = target: T1, CYP1A1 (Mus musculus, UniProt P00184); test: Induction of CYP1A1 activity in mouse Hepa-1c1c7 cells assessed as induction ratio at 20 uM after 48 hrs by EROD assay relative to control; format: ADME, cell-based
T1 sequence (P00184 whole entry): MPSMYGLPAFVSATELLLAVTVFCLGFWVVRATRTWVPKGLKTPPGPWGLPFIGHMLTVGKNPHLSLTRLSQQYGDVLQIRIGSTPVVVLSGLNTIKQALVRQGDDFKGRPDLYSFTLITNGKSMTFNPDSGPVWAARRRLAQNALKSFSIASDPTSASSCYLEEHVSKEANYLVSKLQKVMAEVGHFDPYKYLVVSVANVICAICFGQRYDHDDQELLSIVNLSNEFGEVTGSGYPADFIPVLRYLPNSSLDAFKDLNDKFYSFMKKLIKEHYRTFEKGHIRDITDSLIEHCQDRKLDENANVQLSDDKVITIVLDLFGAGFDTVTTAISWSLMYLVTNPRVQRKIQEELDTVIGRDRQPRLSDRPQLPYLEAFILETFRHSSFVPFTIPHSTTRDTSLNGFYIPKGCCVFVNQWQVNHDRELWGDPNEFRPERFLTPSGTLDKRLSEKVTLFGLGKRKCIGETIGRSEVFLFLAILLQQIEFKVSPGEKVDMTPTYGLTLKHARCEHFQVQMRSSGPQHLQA
Method in brief: (§1)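 Hepa1c1c7 cells were seeded at 10,000 per well and grown 24 h. They were then exposed 48 h to compound (final DMSO 0.5% v/v) at about 4 × the NQO1 CD. After a PBS wash, cells got 5 µM 7-ethoxyresorufin plus 2 mM salicylamide in medium, 37 °C, 40 min. Resorufin was read at ex 530/em 590 nm, corrected for compound fluorescence. Ratio = (F treated − blank)/(F DMSO control − blank); mean ± SD, n = 3.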

[2] = Cytotoxicity against mouse Hepa-1c1c7 cells after 48 hrs by MTT assay; format: cell-based; details: hepa-1c1c7, 48 h
Method in brief: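 Murine hepatoma cells in α-MEM with 10% heat- and charcoal-treated fetal calf serum, passages 6–17; MTT read-out as for the cancer lines but with 48 h compound exposure. Highest concentration tested 25 µM. IC50 from survival-versus-concentration curve; mean and SD, n = 3.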

[3] = target: NAD(P)H dehydrogenase [quinone] 1 (Mus musculus) (UniProt Q64669); test: Induction of NQO1 activity in mouse Hepa-1c1c7 cells assessed as induction ratio at 20 uM after 48 hrs by MTT assay relative to control; format: cell-based
NAD(P)H dehydrogenase [quinone] 1 (Mus musculus), sequence (Q64669 whole entry): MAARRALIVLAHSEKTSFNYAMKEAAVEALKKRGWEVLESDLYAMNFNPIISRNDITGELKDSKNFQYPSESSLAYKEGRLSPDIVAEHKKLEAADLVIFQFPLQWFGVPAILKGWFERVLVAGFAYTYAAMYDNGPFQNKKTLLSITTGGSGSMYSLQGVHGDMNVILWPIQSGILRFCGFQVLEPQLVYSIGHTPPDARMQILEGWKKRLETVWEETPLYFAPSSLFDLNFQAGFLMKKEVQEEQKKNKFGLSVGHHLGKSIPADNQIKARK
Method in brief: (§2)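 Hepa1c1c7 cells, 10,000 per well, 24 h, were then treated 48 h (DMSO ≤0.5%). Digitonin/EDTA lysates were assayed for menadione-dependent MTT-formazan formation using a G6P/G6PDH NADPH-generating mix with FAD at pH 7.4. The reaction ran 5 min, was stopped with dicoumarol, and read at A590. Degree of induction = (A test − blank)/(A control − blank). Ratios were read off the induction–concentration plot at the EROD test concentration.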

[4] = target: NAD(P)H dehydrogenase [quinone] 1 (Mus musculus) (UniProt Q64669); test: Induction of NQO1 activity in mouse Hepa-1c1c7 cells assessed as induction ratio at 5 uM after 48 hrs by MTT assay relative to control; format: cell-based; method in brief: as §2
[5] = target: T1, CYP1A1; test: Induction of CYP1A1 activity in mouse Hepa-1c1c7 cells assessed as induction ratio at 5 uM after 48 hrs by EROD assay relative to control; format: ADME, cell-based; method in brief: as §1
[6] = target: T1, CYP1A1; test: Induction of CYP1A1 activity in mouse Hepa-1c1c7 cells assessed as induction ratio at 7.5 uM after 48 hrs by EROD assay relative to control; format: ADME, cell-based; method in brief: as §1
[7] = target: NAD(P)H dehydrogenase [quinone] 1 (Mus musculus) (UniProt Q64669); test: Induction of NQO1 activity in mouse Hepa-1c1c7 cells assessed as induction ratio at 7.5 uM after 48 hrs by MTT assay relative to control; format: cell-based; method in brief: as §2
[8] = target: T1, CYP1A1; test: Induction of CYP1A1 activity in mouse Hepa-1c1c7 cells assessed as induction ratio at 2.5 uM after 48 hrs by EROD assay relative to control; format: ADME, cell-based; method in brief: as §1
[9] = target: NAD(P)H dehydrogenase [quinone] 1 (Mus musculus) (UniProt Q64669); test: Induction of NQO1 activity in mouse Hepa-1c1c7 cells assessed as induction ratio at 2.5 uM after 48 hrs by MTT assay relative to control; format: cell-based; method in brief: as §2
[10] = target: NAD(P)H dehydrogenase [quinone] 1 (Mus musculus) (UniProt Q64669); test: Induction of NQO1 activity in mouse Hepa-1c1c7 cells assessed as induction ratio at 1 uM after 48 hrs by MTT assay relative to control; format: cell-based; method in brief: as §2
[11] = target: T1, CYP1A1; test: Induction of CYP1A1 activity in mouse Hepa-1c1c7 cells assessed as induction ratio at 1 uM after 48 hrs by EROD assay relative to control; format: ADME, cell-based
Method in brief: (§3)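 About 10,000 Hepa1c1c7 cells/well cultured 24 h, then compound (0.5% DMSO final) for 48 h, at roughly 4 × the concentration doubling NQO1 activity. After PBS wash, cells given 5 µM 7-ethoxyresorufin plus 2 mM salicylamide, 37 °C, 40 min; resorufin fluorescence ex 530/em 590 nm, corrected for compound fluorescence. Ratio = (treated − blank)/(DMSO control − blank); mean ± SD, n = 3.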

[12] = system: HCT-116; test: Cell cycle arrest in human HCT116 cells released from G1 block assessed as accumulation at sub G1 phase at 15 uM after 24 hrs by flow cytometry; format: functional
[13] = system: HCT-116; test: Cell cycle arrest in human HCT116 cells released from G2 block assessed as accumulation at sub G1 phase at 15 uM after 24 hrs by flow cytometry; format: functional
[14] = system: HCT-116; test: Cell cycle arrest in human HCT116 cells released from G1 block assessed as accumulation at G1 phase at 15 uM after 24 hrs by flow cytometry; format: functional
[15] = system: HCT-116; test: Cell cycle arrest in human HCT116 cells released from G2 block assessed as accumulation at G1 phase at 15 uM after 24 hrs by flow cytometry; format: functional
[16] = system: HCT-116; test: Cell cycle arrest in human HCT116 cells released from G1 block assessed as accumulation at S phase at 15 uM after 24 hrs by flow cytometry; format: functional
[17] = system: HCT-116; test: Cell cycle arrest in human HCT116 cells released from G2 block assessed as accumulation at S phase at 15 uM after 24 hrs by flow cytometry; format: functional
[18] = system: HCT-116; test: Cell cycle arrest in human HCT116 cells released from G1 block assessed as accumulation at G2/M phase at 15 uM after 24 hrs by flow cytometry; format: functional
[19] = system: HCT-116; test: Cell cycle arrest in human HCT116 cells released from G2 block assessed as accumulation at G2/M phase at 15 uM after 24 hrs by flow cytometry; format: functional
[20] = target: T1, CYP1A1; test: Induction of CYP1A1 activity in mouse Hepa-1c1c7 cells assessed as induction ratio at 0.5 uM after 48 hrs by EROD assay relative to control; format: ADME, cell-based; method in brief: as §3
[21] = target: NAD(P)H dehydrogenase [quinone] 1 (Mus musculus) (UniProt Q64669); test: Induction of NQO1 activity in mouse Hepa-1c1c7 cells assessed as induction ratio at 0.5 uM after 48 hrs by MTT assay relative to control; format: cell-based; method in brief: as §2
[22] = system: HCT-116; test: Antiproliferative activity against human HCT116 cells after 72 hrs by MTT assay; format: functional, cell-based; details: HCT-116, 72 h
Method in brief: (§4)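 Cells seeded at 10,000 (MCF7), 4000 (HCT116) or 5000 (CCL186) per well and grown 24 h; MCF7 and CCL186 in EMEM with pyruvate, glutamine, 10% FBS; HCT116 in McCoy's 5A with 10% FBS. Compounds from DMSO stocks (≤1% DMSO final), 72 h exposure; MTT 0.5 mg/ml for 3 h, formazan in DMSO read at 590 nm. IC50 from sigmoidal survival curve, three separate occasions.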

[23] = system: MCF7; test: Antiproliferative activity against human MCF7 cells after 72 hrs by MTT assay; format: functional, cell-based; details: MCF7, 72 h; method in brief: as §4
[24] = Antiproliferative activity against human CCL186 cells after 72 hrs by MTT assay; format: cell-based; details: CCL186, 72 h; method in brief: as §4
[25] = system: MCF7; test: Selectivity ratio of IC50 for human CCL186 cells to IC50 for human MCF7 cells
Method in brief: (§5)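 MTT assay. MCF7 and CCL186 cells were grown in EMEM/10% FBS, HCT116 in McCoy's 5A/10% FBS. Seeding was 10,000 (MCF7), 4000 (HCT116) and 5000 (CCL186) cells per well, 24 h. Compound exposure was 72 h, DMSO ≤1% final. MTT 0.5 mg/ml for 3 h, formazan dissolved in DMSO, A590. IC50 came from sigmoidal survival curves, with 3 separate occasions per concentration. Ratio = IC50 CCL186 / IC50 of the cancer line.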

[26] = Selectivity ratio of IC50 for human CCL186 cells to IC50 for human HCT116 cells; format: ADME, cell-based, HCT-116; details: CCL186 cells and HCT116 cells, read-out: Ratio IC50; method in brief: as §5

Compound	Ratio [4]	fold induction at 48 h, 5 µM [5]	IC50 [2] [µM]	also measured
COc1cccc(CC2C(=O)Nc3ccccc32)c1 (stereo unspecified)			> 25	fold induction at 48 h, 20 µM [1]: 1.78; Ratio [3]: 2.23
O=C1Nc2ccccc2/C1=C\c1cccc(F)c1			> 25	fold induction at 48 h, 7.5 µM [6]: 1.11; Ratio [7]: 4.19
O=C1Nc2ccccc2/C1=C\c1ccccc1O			> 25	fold induction at 48 h, 20 µM [1]: 1.02; Ratio [3]: 3.35
COc1cccc(/C=C2/C(=O)N(C)c3ccccc32)c1	4.78	1.18	> 25	
O=C1Nc2ccccc2/C1=C\c1ccc(F)cc1Cl			> 25	fold induction at 48 h, 2.5 µM [8]: 1.2; Ratio [9]: 3.52
COc1cccc(/C=C2/C(=O)Nc3ccccc32)c1			> 25	Ratio [10]: 4.21; fold induction at 48 h, 1 µM [11]: 1.26
O=C1Nc2ccccc2/C1=C\c1c[nH]c2ccccc12			> 25	Ratio [10]: 4.33; fold induction at 48 h, 1 µM [11]: 1.28
O=C1Nc2ccccc2/C1=C\c1cc(O)cc(O)c1			> 25	fold induction at 48 h, 20 µM [1]: 1.04; Ratio [3]: 3.82
COc1ccc(/C=C2/C(=O)N(C)c3ccccc32)cc1O	2.64	1.08	15.5	
O=C1Nc2ccccc2/C1=C\c1ccc2ccccc2c1			> 25	fold induction at 48 h, 2.5 µM [8]: 1.06; Ratio [9]: 4.61
COc1cc(/C=C2/C(=O)Nc3ccccc32)cc(OC)c1OC			> 25	Activity [12]: 3.78%; Activity [13]: 4.13%; Activity [14]: 56.85%; Activity [15]: 42.06%; Activity [16]: 21.42%; Activity [17]: 16.84%; Activity [18]: 18.54%; Activity [19]: 36.45%
COc1ccc(/C=C2/C(=O)Nc3cc(F)ccc32)cc1O			15.6	fold induction at 48 h, 0.5 µM [20]: 2.05; Ratio [21]: 4.1
COc1ccc(/C=C2/C(=O)Nc3ccccc32)c(O)c1			> 25	fold induction at 48 h, 2.5 µM [8]: 2.35; Ratio [9]: 3.59
COc1cc(/C=C2/C(=O)Nc3ccccc32)cc(OC)c1			16	IC50 [22]: 5.8 µM; IC50 [23]: 10.5 µM; IC50 [24]: 23.6 µM; Ratio IC50 [25]: 4.1; selectivity ratio [26]: 2.2

The next lines start with results.

Ratio [4]	fold induction at 48 h, 5 µM [5]	Compound	IC50 [2] [µM]	also measured
3.94	1.11	O=C1Nc2ccccc2/C1=C\c1cccc(O)c1	> 25	
4.5	1.04	COc1ccc(/C=C2/C(=O)Nc3ccccc32)cc1	> 25	
4.45	1.66	Cc1ccccc1/C=C1/C(=O)Nc2ccccc21	> 25	
5.13	1.01	O=C1Nc2ccccc2/C1=C\c1ccccc1	> 25	
4	1.32	COc1cc(/C=C2/C(=O)Nc3ccccc32)ccc1O	14.6	
